Source: PubChem
Compounds with a hit are over-represented: about 1.6% of the library has one in this group of screens.
TDP2 absorb: TDP2 (human) inhibition, absorbance primary screen; 0.34% of 370,000 active; O95551; inhibition, % at 12.8 µM; recombinant TDP2, T5PNP hydrolysis, p-nitrophenol absorbance 415 nm; AID 720702;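 active = inhibition above the mean of all tested compounds plus 3 SD, set per campaign, cut at about 25% in these data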;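 also: 0% = DMSO with enzyme and 100% = buffer with substrate but no TDP2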
Target sequence (O95551 whole entry, looked up): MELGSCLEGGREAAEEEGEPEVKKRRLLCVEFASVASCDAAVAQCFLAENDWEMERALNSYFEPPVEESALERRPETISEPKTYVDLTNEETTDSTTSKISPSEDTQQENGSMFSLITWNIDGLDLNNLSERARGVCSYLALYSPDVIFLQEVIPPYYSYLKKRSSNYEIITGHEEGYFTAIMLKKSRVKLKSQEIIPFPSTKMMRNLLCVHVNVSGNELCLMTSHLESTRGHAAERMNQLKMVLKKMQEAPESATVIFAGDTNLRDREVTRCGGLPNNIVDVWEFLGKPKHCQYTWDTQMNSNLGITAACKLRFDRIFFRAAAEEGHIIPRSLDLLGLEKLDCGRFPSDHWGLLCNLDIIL
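Material: recombinant human TDP2; quantity: TDP2 enzyme at 120 nM final; medium: Tris-HCl pH 7.5 with MgCl2; compound: single concentration, 12.8 µM nominal, with 1% DMSO; incubation: 2 h enzyme incubation at 37 °C; signal: epi absorbance; measure: percent inhibition; benchmarks: high control without enzyme, low control DMSO plus TDP2; repeats: singlicate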
LEDGF integ inh: blocks HIV-1 LEDGF/p75-dependent DNA integration | TR-FRET IN-LEDGF/p75 DNA integration, Eu/Cy5 | inhibition, % at 3.7 µM | 0.64% of 370,000 active;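 active = inhibition above the screen-wide mean plus 3 SD, cut at about 13% in these data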;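 also: signal is the Cy5 over europium emission ratio at 671 and 618 nm; 0% = plate median of compound wells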
UHRF1 MBD2 ctr: UHRF1 methyl-DNA binding inhibition. inhibition, % at 4.4 µM. UHRF1 binding to methylated oligo, TR-FRET. Q96T88. 0.75% of 370,000 active;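 also: UHRF1 SRA domain binding a hemimethylated CpG hairpin DNA probe; 0% = median of test compound wells and 100% = reference inhibitor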
MBD2 DNA inh: blocks human MBD2 binding to methylated DNA | TR-FRET, MBD2 binding to methylated oligonucleotide | AID 686964 | Q9UBB5 | inhibition, % at 4.4 µM | 0.31% of 370,000 active; in the data active = inhibition above about 13%
UHRF1 DNA bind: inhibits human UHRF1 binding to methylated oligonucleotide, MBD2 counter-screen; shares compounds with MBD2 DNA inh; 25% of 1,000 active; AID 720530; TR-FRET; inhibition, % at 4.4 µM;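 also: UHRF1 SRA domain binding a labeled hemimethylated CpG hairpin DNA; 0% = vehicle only and 100% = reference inhibitor with vehicle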
MBD2 confirm: confirmation of human MBD2-DBD methylated oligonucleotide binding inhibitors. shares compounds with MBD2 DNA inh. TR-FRET MBD2-DBD binding to methylated oligonucleotide. inhibition, % at 4.4 µM. 26% of 1,000 active. AID 720531; in the data active = inhibition above about 14%
Numbers without * were called inactive; x = not tested or not shown. Rule as the data show it, unless noted: active = inhibition above about 21%; inactive = the rest.

SMILES	TDP2 absorb	LEDGF integ inh	UHRF1 MBD2 ctr	MBD2 DNA inh	UHRF1 DNA bind	MBD2 confirm
O=C(NC1CCCCCC1)C1CCC(CNS(=O)(=O)c2ccc(Br)s2)CC1 (stereo not drawn)	-3	-1	23*	14*	4	2
Cc1nn(-c2ccccc2)c2sc(C(=O)NCc3ccc4c(c3)OCO4)cc12	1	2	-3	-2	x	x
Cc1ccsc1/C=N/NC(=O)c1sccc1C	-1	1	-1	3	x	x
O=C(CCS(=O)(=O)c1cc2c(cc1Cl)NC(=O)CO2)NCCc1ccccc1	19	3	-1	31*	7	0
O=c1[nH]c(C2CCN(S(=O)(=O)c3ccc4c(c3)OCCO4)CC2)nc2c1nnn2Cc1cccc(F)c1	-1	-1	1	4	x	x
O=C(CN1C(=O)/C(=C/c2ccco2)SC1=S)Nc1ccc(C(=O)O)c(O)c1	21	90*	79*	20*	26*	7
CCN(CC)CCC(=O)Nc1cccc2c1C(=O)c1ccccc1C2=O	-4	4	-29	27*	4	38*
Cc1ccc(C)c(S(=O)(=O)N2CCN(c3ncccn3)CC2)c1	-5	-2	3	15*	8	3
O=CNc1cc(-c2cccc(F)c2)cn2c(-c3ccc(F)cc3)cnc12	-9	1	-4	0	x	x
COC(=O)C1=C(C)NC(=S)NC1c1cccc(OC)c1 (stereo not drawn)	-11	-1	-1	-4	x	x
COC(=O)[C@]12C[C@H](CC(=O)NCc3cccs3)C(=O)N(Cc3ccc(Cl)cc3Cl)C1=C[C@H](C1CCCC1)O[C@@H]2C	-12	-1	-1	1	x	x
COc1ccc(NC(=O)c2cccs2)cc1C(=O)N1CCN(c2ccccc2)CC1	4	-2	1	24*	9	2
Cc1nn(-c2ccccc2)c2sc(C(=O)N3CCC4(CC3)OCCO4)cc12	3	-7	0	11	x	x
O=C(COC(=O)c1cc2c(s1)CCC2)Nc1ccc(F)cc1	-5	8	28*	15*	32*	19*
COc1ccc(CC(=O)Nc2ccc(OC)c(NC(=O)c3ccco3)c2)cc1	6	2	20	15*	3	6
Cc1ccc2nc(Cl)c3cc(C(=O)NCCCN4CCCC4)sc3c2c1	-11	-3	-4	15*	8	16*
COc1ccccc1CNC(=O)C[C@H]1CC[C@H]2[C@H](COc3ccc(NS(=O)(=O)c4ccc(C)cc4)cc3C(=O)N2C)O1	7	-1	1	18*	5	6
COc1cc(C(=O)NC2CCN(C)CC2)ccc1Nc1ncc2c(n1)N(C1CCCCC1)CCC(=O)N2C	-17	3	37*	24*	30*	28*
COc1ccc(S(=O)(=O)Nc2cccc3ccc(O)cc23)cc1	2	0	-2	-3	x	x
CCOc1cccc(/C=N/NC(=O)CC2C(=O)NN=C2C)c1O (stereo not drawn)	4	-5	-2	-4	x	x
Cc1cc(NC(=O)c2ccc3[nH]c(C)c(C)c3c2)ccn1	-9	3	1	14*	10	3
O=C(CSc1ccccc1)N1CCc2ccccc21	4	4	22*	14*	2	2
COc1ccc(CCNC(=O)c2cc(-c3ccccn3)nc3ccccc23)cc1	0	-1	-1	4	x	x
CCC(CC)C1C(C#N)=C(N)Oc2cc(C)oc(=O)c21 (stereo not drawn)	2	-3	-3	-1	x	x
O=C1CN(S(=O)(=O)c2cc(Br)ccc2Br)CCN1	-8	0	-1	-2	x	x
SMILES	TDP2 absorb	LEDGF integ inh	UHRF1 MBD2 ctr	MBD2 DNA inh	UHRF1 DNA bind	MBD2 confirm
Nc1nc2ncccc2cc1C(=O)NC1CC1	-1	5	3	0	x	x
Cc1nc(N2CCN(C(=O)C3CC3)CC2)c2c3c(sc2n1)CC(C)CC3 (stereo not drawn)	-5	-3	1	1	x	x
CCOC(=O)c1cnc2ccccc2c1Nc1cccc(C(=O)O)c1	-8	0	2	3	x	x
CN(C)CCNc1cccc2sc3ccc(O)cc3c(=O)c12	5	-1	-6	4	x	x
CSc1nsc(SCC(=O)Nc2ccc(C(N)=O)cc2)n1	-5	-3	0	23*	6	2
COc1cccc(-c2oc3c(c2-c2ccc(Br)nc2)C(O)CCC3)c1 (stereo not drawn)	-2	1	15	13*	22*	28*
COc1ccc(C[N+]2=C(N)N[C@@]3(C=C(C)Cn4c(=O)n(-c5ccccc5)c(=O)n43)C2)c(OC)c1	2	3	-2	-4	x	x
O=C(Nc1ccc(-c2nc3ccccc3[nH]2)cc1)c1ccc2c(c1)OCO2	-21	-38	6	14*	9	10
COC(=O)c1ccc2nc(-c3ccco3)c(Cc3cccc(F)c3)n2c1	3	6	19	1	x	x
CCOC(=O)c1[nH]c(C)c(C(=O)OCC(=O)NCc2ccc(OC)cc2)c1C	-7	-1	9	1	x	x
CC(=O)c1ccc(OC2(C)CCN(Cc3cc4ccccc4[nH]3)C2)cc1 (stereo not drawn)	4	-2	9	13*	5	2
CC(=O)c1cc(-c2cccc(C#N)c2)c(=O)n2c1CCC2	0	-2	0	2	x	x
Cc1cc(C)cc(C(=O)N/N=C/c2ccoc2)c1	8	3	4	-4	x	x
C[C@H]1[C@@H](O)CC[C@@]23CCCN2C(=O)CCC[C@@H]13	-5	1	0	-6	x	x
Nc1nc(SCC(=O)N2N=C3/C(=C\c4ccco4)CCCC3C2c2ccco2)n[nH]1 (stereo not drawn)	-10	2	-1	-6	x	x
O=C(CSc1nnc(-c2ccco2)n1-c1ccc(Cl)cc1)Nc1ccccc1-c1ccccc1	-5	-3	-2	3	x	x
COc1cccc(CNC(=O)CN2CCCc3ccccc32)c1OC	4	0	-1	-1	x	x
C=CCN1[C@H](C#N)[C@@H](c2ccc(C#Cc3ccccc3OC)cc2)[C@H]1CO	16	1	17	14*	9	8
Cc1ccc(S(=O)(=O)N2CCN(c3ncccn3)CC2)c(C)c1	5	-5	1	2	x	x
COc1cc(OC)nc(Oc2ccccc2/C=N/O)n1	-4	3	0	15*	0	4
COc1ccc(N2CCN(C(=O)c3ccc4c(c3)CC(c3ccccc3)OC4=O)CC2)cc1 (stereo not drawn)	-5	0	21*	14*	10	6
Cc1ccc(-c2n[nH]c(=S)n2/N=C/c2cccs2)cc1	-12	-8	2	5	x	x
CCN(CC)C(=O)c1csc([C@@H]2O[C@H](CO)[C@H](O)[C@H](O)[C@H]2O)n1	-8	-1	2	26*	4	3
